How the values were obtained:
[1] = molecular target: T1, 5-hydroxytryptamine receptor 2A (Homo sapiens, UniProt P28223); experiment: Displacement of [3H]ketanserin hydrochloride from 5-HT2A receptor (unknown origin) expressed in HEK293 cell membranes incubated for 15 mins by liquid scintillation spectrometry
[2] = molecular target: T1, 5-hydroxytryptamine receptor 2A; experiment: Displacement of [3H]ketanserin hydrochloride from 5-HT2A receptor (unknown origin) expressed in HEK293 cell membranes incubated for 15 mins by liquid scintillation spectrometry relative to control; design: concentration or dose not given beside the values
How it was run: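 [3H]-Ketanserin displacement at 5-HT2A, first run as percent displacement of radioligand by a 10 μM test concentration.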

[3] = molecular target: T1, 5-hydroxytryptamine receptor 2A; experiment: Agonist activity at 5-HT2A receptor (unknown origin) expressed in HEK293 cell membranes assessed as induction of [35S]-GTPgammaS binding incubated for 30 mins by liquid scintillation counting method; assay type: functional
[4] = molecular target: T2, 5-hydroxytryptamine receptor 1A (Homo sapiens, UniProt P08908); experiment: (§1) Displacement of [3H]-8-OH-DPAT from 5-HT1A receptor (unknown origin) expressed in HEK293 cell membranes incubated for 15 mins by liquid scintillation spectrometry
T2 sequence (P08908 whole entry): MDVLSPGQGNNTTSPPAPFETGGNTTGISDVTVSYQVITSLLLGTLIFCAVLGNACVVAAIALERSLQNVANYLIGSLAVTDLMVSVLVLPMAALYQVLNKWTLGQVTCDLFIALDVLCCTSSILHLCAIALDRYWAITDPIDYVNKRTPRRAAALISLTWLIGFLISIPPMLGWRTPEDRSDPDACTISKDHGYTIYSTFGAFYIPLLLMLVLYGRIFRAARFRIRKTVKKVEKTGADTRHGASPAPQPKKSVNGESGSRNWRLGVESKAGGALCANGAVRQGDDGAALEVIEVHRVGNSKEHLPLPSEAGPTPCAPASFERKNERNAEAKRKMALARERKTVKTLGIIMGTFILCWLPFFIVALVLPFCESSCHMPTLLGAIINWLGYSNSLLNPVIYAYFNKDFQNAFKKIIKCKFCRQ

D(2) dopamine receptor = D(2) dopamine receptor (Homo sapiens, UniProt P14416); experiment: Displacement of [3H]-spiperone from dopamine D2 receptor (unknown origin) expressed in HEK293 cell membranes incubated for 15 mins by liquid scintillation spectrometry
Sequence of D(2) dopamine receptor (P14416 whole entry): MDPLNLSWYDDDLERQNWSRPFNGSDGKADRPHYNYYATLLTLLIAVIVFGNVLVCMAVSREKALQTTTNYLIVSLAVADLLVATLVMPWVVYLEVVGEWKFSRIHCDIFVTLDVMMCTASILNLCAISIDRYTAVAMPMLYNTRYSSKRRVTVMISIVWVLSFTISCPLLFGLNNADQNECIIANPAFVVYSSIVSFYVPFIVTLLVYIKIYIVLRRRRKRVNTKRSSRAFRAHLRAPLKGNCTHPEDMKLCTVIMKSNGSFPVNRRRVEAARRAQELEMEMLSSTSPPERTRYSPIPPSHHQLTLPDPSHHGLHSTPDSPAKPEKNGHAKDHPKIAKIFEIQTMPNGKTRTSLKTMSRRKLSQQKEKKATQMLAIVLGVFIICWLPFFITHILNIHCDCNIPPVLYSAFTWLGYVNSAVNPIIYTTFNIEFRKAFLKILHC

D(1A) dopamine receptor [5] = molecular target: T3, D(1A) dopamine receptor (Homo sapiens, UniProt P21728); conditions: hek293
T3 sequence (P21728 whole entry): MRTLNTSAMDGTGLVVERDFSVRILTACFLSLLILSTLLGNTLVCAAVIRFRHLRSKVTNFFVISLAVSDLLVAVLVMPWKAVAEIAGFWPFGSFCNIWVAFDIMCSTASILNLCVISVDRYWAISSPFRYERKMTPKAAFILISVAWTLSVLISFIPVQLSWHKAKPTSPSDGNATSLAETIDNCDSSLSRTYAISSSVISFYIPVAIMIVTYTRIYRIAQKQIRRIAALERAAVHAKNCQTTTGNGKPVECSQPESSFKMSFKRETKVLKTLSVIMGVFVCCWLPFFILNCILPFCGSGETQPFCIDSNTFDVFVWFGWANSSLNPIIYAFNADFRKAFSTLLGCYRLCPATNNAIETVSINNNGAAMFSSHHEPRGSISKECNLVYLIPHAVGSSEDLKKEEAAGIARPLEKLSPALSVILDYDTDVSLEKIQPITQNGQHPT

D(3) dopamine receptor = D(3) dopamine receptor (Homo sapiens, UniProt P35462); experiment: Displacement of [3H]-spiperone from dopamine D3 receptor (unknown origin) expressed in HEK293 cell membranes incubated for 15 mins by liquid scintillation spectrometry; design: concentration or dose not given beside the values
Sequence of D(3) dopamine receptor (P35462 whole entry): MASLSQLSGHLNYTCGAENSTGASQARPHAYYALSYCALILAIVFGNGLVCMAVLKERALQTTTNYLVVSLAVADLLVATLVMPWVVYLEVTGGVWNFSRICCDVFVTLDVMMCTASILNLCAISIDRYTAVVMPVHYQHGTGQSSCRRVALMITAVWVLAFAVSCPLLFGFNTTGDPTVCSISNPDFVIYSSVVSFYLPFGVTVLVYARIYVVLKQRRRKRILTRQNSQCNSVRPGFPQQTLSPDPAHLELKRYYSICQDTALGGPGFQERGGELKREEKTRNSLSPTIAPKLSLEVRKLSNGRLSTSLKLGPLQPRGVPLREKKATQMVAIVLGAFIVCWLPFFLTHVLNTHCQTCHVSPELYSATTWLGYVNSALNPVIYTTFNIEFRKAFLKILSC

[6] = molecular target: T4, 5-hydroxytryptamine receptor 1A (Homo sapiens) (UniProt P08908); experiment: as §1; design: concentration or dose not given beside the values
T4 sequence (whole entry): T2 sequence (P08908 whole entry)

[7] = molecular target: T1, 5-hydroxytryptamine receptor 2A; assay type: functional, cell-based, HEK293
D(1A) dopamine receptor [8] = molecular target: T3, D(1A) dopamine receptor; experiment: Displacement of [3H]-SCH-23390 from dopamine D1 receptor (unknown origin) expressed in HEK293 cell membranes incubated for 15 mins by liquid scintillation spectrometry

T1 sequence (P28223 whole entry): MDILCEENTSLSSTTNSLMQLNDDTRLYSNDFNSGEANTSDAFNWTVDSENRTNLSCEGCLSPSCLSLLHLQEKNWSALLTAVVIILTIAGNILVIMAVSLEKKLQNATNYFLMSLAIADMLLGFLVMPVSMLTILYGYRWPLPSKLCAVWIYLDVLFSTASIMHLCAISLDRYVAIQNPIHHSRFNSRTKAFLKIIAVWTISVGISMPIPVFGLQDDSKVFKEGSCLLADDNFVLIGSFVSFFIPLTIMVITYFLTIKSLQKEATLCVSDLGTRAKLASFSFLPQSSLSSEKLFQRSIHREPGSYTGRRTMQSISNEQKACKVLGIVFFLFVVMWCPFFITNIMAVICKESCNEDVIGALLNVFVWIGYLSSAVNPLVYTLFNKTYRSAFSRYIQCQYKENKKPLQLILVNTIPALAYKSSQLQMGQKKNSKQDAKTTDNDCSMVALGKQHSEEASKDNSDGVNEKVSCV

| Compound | Ki [1] | inhibition [2] | EC50 [3] | Ki [4] | Ki (D(2) dopamine receptor) | Ki (D(1A) dopamine receptor [5]) | inhibition (D(3) dopamine receptor) | Ki (D(3) dopamine receptor; read-out: Ki) | Ki (D(3) dopamine receptor; hek293) | inhibition [6] | IC50 [7] | inhibition (D(2) dopamine receptor) | inhibition (D(1A) dopamine receptor [8]) |
| --- | --- | --- | --- | --- | --- | --- | --- | --- | --- | --- | --- | --- | --- |
| COc1ccccc1Nc1nc(N2CCNCC2)nc2ccccc12 | 45.8 nM | > 90% | Not Active | Not Active | Not Active | Not Active | – | – | – | – | – | – | – |
| Fc1ccc(Nc2nc(N3CCOCC3)nc3ccccc23)cc1 | 235 nM | > 90% | – | Not Active | Not Active | Not Active | -0.57% | – | – | – | – | – | – |
| OCCN1CCN(c2nc(Nc3ccc(I)cc3)c3ccccc3n2)CC1 | 383 nM | > 90% | – | – | – | – | – | – | – | – | – | – | – |
| OCCN1CCN(c2nc(NCc3ccccc3)c3ccccc3n2)CC1 | 520 nM | > 90% | – | Not Active | Not Active | Not Active | – | 1440 nM | – | – | – | – | – |
| CC(C)c1ccc(Nc2nc(Nc3ccc(C(C)C)cc3)c3ccccc3n2)cc1 | – | 5.91% | – | Not Active | Not Active | Not Active | – | – | Not Active | – | – | – | – |
| Fc1ccccc1Nc1nc(N2CCOCC2)nc2ccccc12 | 184 nM | > 90% | – | Not Active | Not Active | Not Active | – | – | – | – | – | – | – |
| COc1ccc(Nc2nc(N3CCN(CCO)CC3)nc3ccccc23)c(OC)c1 | 594 nM | > 90% | – | Not Active | Not Active | Not Active | – | – | Not Active | – | – | – | – |
| COc1ccccc1Nc1nc(N2CCN(CCO)CC2)nc2ccccc12 | 146 nM | > 90% | – | – | Not Active | Not Active | 0.9% | – | – | 52% | – | – | – |
| OCCN1CCN(c2nc(Nc3ccc(Br)cc3)c3ccccc3n2)CC1 | 92 nM | – | Not Active | Not Active | Not Active | Not Active | – | 571 nM | – | – | 27.7 µM | – | – |
| Cc1ccc(Nc2nc(N3CCN(CCO)CC3)nc3ccccc23)c(C)c1 | 268 nM | > 90% | – | – | Not Active | Not Active | 39% | – | – | 81.2% | – | – | – |
| COc1ccc(Nc2nc(N3CCN(CCO)CC3)nc3ccccc23)cc1 | 1360 nM | > 90% | – | – | – | – | – | – | – | – | – | – | – |
| Ic1ccc(Nc2nc(N3CCNCC3)nc3ccccc23)cc1 | 496 nM | > 90% | – | – | Not Active | Not Active | – | – | Not Active | 56.6% | – | – | – |
| OCCN1CCN(c2nc(Nc3cccc(O)c3)c3ccccc3n2)CC1 | 83.4 nM | > 90% | Not Active | Not Active | Not Active | Not Active | 11.7% | – | – | – | 9.12 µM | – | – |
| Clc1ccc(Nc2nc(N3CCNCC3)nc3ccccc23)cc1 | 14 nM | – | Not Active | – | – | – | 78.8% | – | – | 88.6% | 1.66 µM | 71.4% | 83.9% |
| CC(C)(C)[C@@]1(O)CCN2C[C@@H]3c4ccccc4CCc4cccc(c43)[C@H]2C1 | – | > 90% | – | – | – | – | – | – | – | – | – | – | – |
| CC(C)c1ccc(Nc2nc(N3CCN(CCO)CC3)nc3ccccc23)cc1 | 149 nM | > 90% | – | – | Not Active | Not Active | – | 1140 nM | – | 42.3% | – | – | – |
| Fc1ccccc1Nc1nc(N2CCNCC2)nc2ccccc12 | 70 nM | > 90% | Not Active | Not Active | Not Active | Not Active | 22.5% | – | – | – | – | – | – |
| OCCN1CCN(c2nc(Nc3ccc(Cl)cc3)c3ccccc3n2)CC1 | 109 nM | – | Not Active | – | – | – | 75.6% | – | – | 53.8% | 7.43 µM | 53% | 80.5% |
| OCCN1CCN(c2nc(Nc3ccc(F)cc3)c3ccccc3n2)CC1 | 120 nM | – | Not Active | Not Active | Not Active | Not Active | 49.3% | – | – | – | 21.3 µM | – | – |
| OCCN1CCN(c2nc(Nc3ccccc3F)c3ccccc3n2)CC1 | 65.8 nM | > 90% | Not Active | Not Active | Not Active | Not Active | 10.1% | – | – | – | 1.37 µM | – | – |
| Clc1ccc(Nc2nc(N3CCOCC3)nc3ccccc23)cc1 | – | 45.3% | – | – | – | – | – | – | – | 16.7% | – | – | -9.36% |
| CC(C)c1ccc(Nc2nc(N3CCNCC3)nc3ccccc23)cc1 | 42.1 nM | > 90% | – | – | – | – | 22.5% | – | – | 84.3% | – | 14% | 94.8% |
| CC(C)c1ccc(Nc2nc(N(C)C)nc3ccccc23)cc1 | – | 75.1% | – | Not Active | Not Active | Not Active | – | – | Not Active | – | – | – | – |
